These results are taken from ChEMBL document CHEMBL1142992, “Discovery of diaryl imidazolidin-2-one derivatives, a novel class of muscarinic M3 selective antagonists (Part 1)” (J Med Chem, 2007).

Usually IC50 stands for the midpoint of a concentration-inhibition curve. The low end stands for higher potency, the high end for lower potency. The CLint scaled is a measure of how fast metabolising enzymes remove a compound, apart from limits set by blood flow. One may read the Papp as a coefficient for how fast a substance crosses the barrier. A high value points to fast passage.

The structures appear in SMILES notation. Calls of active or inactive are those of the source. A value given as a limit tells only on which side of the number the result lay.

One data set deals with Cytochrome P450 2D6 (Homo sapiens, UniProt P10635). Nature of the data set: Inhibition of human CYP2D6 expressed in insect cells. Format: ADME. In outline:
(§1)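 Insect-cell microsomes expressing human CYP1A2, 2C9, 2C19, 2D6 or 3A4, each with an isoform-specific fluorogenic substrate in 0.35 M potassium phosphate pH 7.4. […] Inhibitor serially diluted; plates prewarmed 10 min at 37 °C. Reaction stopped with acetonitrile/Tris, read by fluorescence. IC50 from nonlinear regression. Positive controls: furafylline, sulfaphenazole, tranylcypromine, quinidine, ketoconazole.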

Data set [1] in a line: Intrinsic clearance in rat liver microsomes. Format: ADME, Microsome. In outline: (§2)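 Human or rat liver microsomes at 0.5 mg/mL final, preincubated with 0.5 µM test compound in phosphate buffer pH 7.4 for 10 min at 37 °C. Clearance reported as mL/min/g liver.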
Data set [2] is described as follows: Permeability across human Caco-2 cell membrane. It counts as ADME, cell-based. In outline: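 Caco-2 monolayers grown 21 days on polycarbonate inserts. Integrity checked by TEER (1000 Ω) and sodium fluorescein leakage. Compound at 50 µM in 1% DMSO applied apically, 2 h at 37 °C. Apical and basolateral samples measured by LC-MS/MS. Papp = CbVb/(C0·A·t).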
Background: Caco-2 monolayers are a common model of the intestinal barrier.

The nature of data set [3]: Intrinsic clearance in human liver microsomes. It counts as ADME, Microsome. In outline: as §2
Background: Liver microsomes are a subcellular fraction often used to study metabolism.

In another data set the target is Cytochrome P450 2C19 (Homo sapiens, UniProt P33261). Nature of the data set: Inhibition of human CYP2C19 expressed in insect cells. It counts as ADME. In outline: as §1
Cytochrome P450 2C19, sequence (P33261 whole entry): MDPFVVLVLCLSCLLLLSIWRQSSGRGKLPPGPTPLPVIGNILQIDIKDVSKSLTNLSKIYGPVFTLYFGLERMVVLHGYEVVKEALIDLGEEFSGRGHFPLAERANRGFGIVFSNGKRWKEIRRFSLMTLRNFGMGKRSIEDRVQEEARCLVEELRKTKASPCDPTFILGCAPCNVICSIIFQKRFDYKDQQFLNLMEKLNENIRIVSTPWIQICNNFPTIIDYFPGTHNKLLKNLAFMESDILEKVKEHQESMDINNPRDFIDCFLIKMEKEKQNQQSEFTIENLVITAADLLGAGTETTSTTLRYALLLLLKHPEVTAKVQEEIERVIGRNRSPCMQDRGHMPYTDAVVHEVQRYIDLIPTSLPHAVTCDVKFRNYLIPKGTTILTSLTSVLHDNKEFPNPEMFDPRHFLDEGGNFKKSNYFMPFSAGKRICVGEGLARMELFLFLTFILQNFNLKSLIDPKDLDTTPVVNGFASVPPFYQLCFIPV
Data set [4] deals with T1, Muscarinic acetylcholine receptor M2 (Rattus norvegicus) (UniProt P10980).
T1 sequence (whole entry): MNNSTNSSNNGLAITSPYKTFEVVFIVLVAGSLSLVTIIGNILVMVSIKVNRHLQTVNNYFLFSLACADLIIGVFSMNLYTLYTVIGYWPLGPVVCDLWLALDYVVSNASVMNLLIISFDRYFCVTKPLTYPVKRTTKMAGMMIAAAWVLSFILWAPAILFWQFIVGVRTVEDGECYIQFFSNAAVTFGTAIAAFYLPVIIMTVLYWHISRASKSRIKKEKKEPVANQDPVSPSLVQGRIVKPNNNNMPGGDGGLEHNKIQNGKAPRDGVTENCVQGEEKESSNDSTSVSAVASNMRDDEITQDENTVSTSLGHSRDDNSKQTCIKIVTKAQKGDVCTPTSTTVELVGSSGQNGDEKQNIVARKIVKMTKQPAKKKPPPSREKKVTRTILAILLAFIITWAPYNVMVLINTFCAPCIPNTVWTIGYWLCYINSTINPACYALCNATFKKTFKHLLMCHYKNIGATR
Nature of the data set: Antagonist activity at muscarinic M2 receptor in rat left atria assessed as contraction of methacholine-induced relaxation upto 0.1 uM relative to EFS. It counts as functional. In outline: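 Female rat left atrium in Krebs-Henseleit at 33 °C, resting tension 0.5 g, eserine 1 µM present. Paced by EFS at 1 Hz, 5 ms pulses, 1.5× threshold voltage to give a stable basal force. Methacholine concentration-response curves run alone or with antagonist at 0.01-0.1 µM. Response read as delta % of basal force of contraction; mean ± SEM, n = 6-7.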

In the next data set the target is Cytochrome P450 2C9 (Homo sapiens, UniProt P11712). Briefly: Inhibition of human CYP2C9 expressed in insect cells. It counts as ADME. In outline: as §1
Cytochrome P450 2C9, sequence (P11712 whole entry): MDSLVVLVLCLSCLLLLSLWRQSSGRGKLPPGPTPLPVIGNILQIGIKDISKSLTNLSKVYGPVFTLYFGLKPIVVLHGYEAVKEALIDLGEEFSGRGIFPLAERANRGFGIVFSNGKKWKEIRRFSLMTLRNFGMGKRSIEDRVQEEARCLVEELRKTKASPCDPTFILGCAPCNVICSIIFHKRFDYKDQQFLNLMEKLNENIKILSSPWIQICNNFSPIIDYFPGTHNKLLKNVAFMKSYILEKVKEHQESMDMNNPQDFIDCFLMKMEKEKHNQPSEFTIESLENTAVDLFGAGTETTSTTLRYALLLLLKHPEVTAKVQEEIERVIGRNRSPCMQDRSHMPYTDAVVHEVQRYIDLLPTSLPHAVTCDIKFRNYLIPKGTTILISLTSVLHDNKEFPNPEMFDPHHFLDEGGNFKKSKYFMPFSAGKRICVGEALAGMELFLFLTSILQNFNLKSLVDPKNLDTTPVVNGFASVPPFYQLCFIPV
The next data set has as its target T2, Cytochrome P450 1A2 (Homo sapiens, UniProt P05177).
T2 sequence (P05177 whole entry): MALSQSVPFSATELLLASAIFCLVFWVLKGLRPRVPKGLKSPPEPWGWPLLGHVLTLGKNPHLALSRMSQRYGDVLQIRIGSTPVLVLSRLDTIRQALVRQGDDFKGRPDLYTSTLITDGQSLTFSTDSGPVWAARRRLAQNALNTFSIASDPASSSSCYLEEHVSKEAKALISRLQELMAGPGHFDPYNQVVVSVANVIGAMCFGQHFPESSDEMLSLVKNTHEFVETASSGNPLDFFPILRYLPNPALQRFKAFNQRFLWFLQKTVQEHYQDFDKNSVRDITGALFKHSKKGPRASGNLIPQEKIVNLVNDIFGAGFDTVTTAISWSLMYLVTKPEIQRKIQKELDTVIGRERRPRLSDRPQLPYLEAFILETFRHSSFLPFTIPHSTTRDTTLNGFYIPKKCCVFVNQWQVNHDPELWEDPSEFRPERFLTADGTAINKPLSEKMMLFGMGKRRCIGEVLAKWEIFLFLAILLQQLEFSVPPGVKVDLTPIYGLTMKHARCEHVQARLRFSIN
Nature of the data set: Inhibition of human CYP1A2 expressed in insect cells. Format: ADME. In outline: as §1

The target in another data set is Cytochrome P450 3A4 (Homo sapiens, UniProt P08684). Nature of the data set: Inhibition of human CYP3A4 expressed in insect cells. It counts as ADME. In outline: as §1
Cytochrome P450 3A4, sequence (P08684 whole entry): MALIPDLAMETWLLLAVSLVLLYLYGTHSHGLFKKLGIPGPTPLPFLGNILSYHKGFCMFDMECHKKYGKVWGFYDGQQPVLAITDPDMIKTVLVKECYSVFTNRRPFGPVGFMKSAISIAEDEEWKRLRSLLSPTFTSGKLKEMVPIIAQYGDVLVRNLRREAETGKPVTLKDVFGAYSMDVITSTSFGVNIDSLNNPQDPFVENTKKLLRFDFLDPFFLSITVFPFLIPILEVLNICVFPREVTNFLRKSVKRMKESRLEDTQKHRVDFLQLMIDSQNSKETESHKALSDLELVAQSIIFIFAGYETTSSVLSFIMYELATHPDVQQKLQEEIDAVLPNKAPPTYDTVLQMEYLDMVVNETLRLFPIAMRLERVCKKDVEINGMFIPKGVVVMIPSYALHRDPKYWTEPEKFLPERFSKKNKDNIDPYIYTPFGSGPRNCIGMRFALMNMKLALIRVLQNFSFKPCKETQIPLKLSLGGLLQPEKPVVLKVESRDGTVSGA

Cytochrome P450 2D6, sequence (P10635 whole entry, canonical isoform): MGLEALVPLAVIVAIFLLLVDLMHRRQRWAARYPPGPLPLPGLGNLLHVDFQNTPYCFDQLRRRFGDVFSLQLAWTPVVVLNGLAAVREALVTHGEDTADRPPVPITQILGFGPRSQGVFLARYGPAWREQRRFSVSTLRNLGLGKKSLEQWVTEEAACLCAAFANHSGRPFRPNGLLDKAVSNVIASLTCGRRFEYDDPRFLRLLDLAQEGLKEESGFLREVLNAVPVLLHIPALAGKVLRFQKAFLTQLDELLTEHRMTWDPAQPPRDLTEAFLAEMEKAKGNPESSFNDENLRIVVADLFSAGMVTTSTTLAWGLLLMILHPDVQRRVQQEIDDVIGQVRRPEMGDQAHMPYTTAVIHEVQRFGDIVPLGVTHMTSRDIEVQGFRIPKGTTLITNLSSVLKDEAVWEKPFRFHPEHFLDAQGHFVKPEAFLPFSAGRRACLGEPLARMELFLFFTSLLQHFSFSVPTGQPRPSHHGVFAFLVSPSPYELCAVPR

Take `O=C1NC(c2ccc(F)cc2)(c2ccc(F)cc2)CN1C1CCN(Cc2ccccc2)CC1`: the IC50 at Cytochrome P450 2D6 was 4.7 µM; against Cytochrome P450 2C19, 12.9 µM; against Cytochrome P450 2C9, 7 µM; against Cytochrome P450 1A2, > 100 µM; on Cytochrome P450 3A4 it was 91.9 µM. In addition, the intrinsic metabolic clearance (CLint scaled) was determined as 2 mL/min/g in data set [1] and 0.56 mL/min/g in [3]. Also, the Papp in data set [2] was > 5 ×10⁻⁶ cm/s. In data set [4], the outcome was inactive.
